Source: article PMC10108379 (RSC Advances, 2023)

How the values were obtained:
HepG-2 cells = conditions: previous PD experiments of the group; cited from earlier work
[1] = Stability of the three components in rat plasma; assay type: in vitro ADME; conditions: for Stability, RE: n = 6
Procedure, shortened: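 Blank rat plasma spiked with each analyte at low, medium and high QC levels, then subjected to repeated freeze–thaw cycles. Samples were thawed to room temperature and precipitated with cold methanol containing puerarin as internal standard, then vortexed 3 min and centrifuged at 12 000 rpm for 15 min. Analysis was by UPLC-MS/MS on an HSS T3 column at 30 °C (0.1% formic acid water/acetonitrile gradient). Acceptance limit: within 15%.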

[2] = Pharmacokinetics in rat plasma after oral administration of AR and SAR extracts; assay type: in vivo, Sprague-Dawley (SD) rats
[3] = freeze–thaw cycles, high QC (200 / 300 / 250 μg mL^−1)
[4] = −20 °C for 30 days, high QC (200 / 300 / 250 μg mL^−1)
[5] = rat plasma, oral AR extract 5 mL kg^−1, n = 6

| increase of AUC after administration of the SAR extract ([2]; SAR group compared to AR group, rats, oral) | T max [2, 5] | t 1/2 [2, 5] | SMILES | glucose consumption of HepG-2 cells (HepG-2 cells) | relative error (RE) after each stability experiment ([1]; 4 °C 24 h, −20 °C 30 days, freeze–thaw cycles, all QC levels) | Stability, RE ([1]; autosampler at 4 °C for 24 h, low QC (2.0 / 3.0 / 2.5 μg mL^−1)) | Stability, RE [1, 3] | Stability, RE ([1]; freeze–thaw cycles, low QC (2.0 / 3.0 / 2.5 μg mL^−1)) | Stability, RE ([1]; freeze–thaw cycles, medium QC (20.0 / 30.0 / 25.0 μg mL^−1)) | Stability, RE [1, 4] | Stability, RE ([1]; −20 °C for 30 days, low QC (2.0 / 3.0 / 2.5 μg mL^−1)) | Stability, RE ([1]; −20 °C for 30 days, medium QC (20.0 / 30.0 / 25.0 μg mL^−1)) | C max [2, 5] |
| --- | --- | --- | --- | --- | --- | --- | --- | --- | --- | --- | --- | --- | --- |
| – | – | – | C[C@H]1CC[C@@]2(OC1)O[C@H]1C[C@H]3[C@@H]4CC[C@@H]5C[C@@H](O[C@@H]6O[C@H](CO)[C@H](O)[C@H](O)[C@H]6O[C@@H]6O[C@H](CO)[C@@H](O)[C@H](O)[C@H]6O)CC[C@]5(C)[C@H]4CC[C@]3(C)[C@H]1[C@@H]2C [Timosaponin AIII, timosaponin AIII] | improved the glucose consumption | ≤ 10.6% | 1.3% | 3.8% | −0.1% | 6.8% | 10.6% | 2.2% | 6.3% | 3.67 ± 0.51 ng/mL |
| 22.3% | 5.76 ± 0.52 h | 3.01 ± 0.36 h | O=c1c2cc(O)c(O)cc2oc2cc(O)c([C@@H]3O[C@H](CO)[C@@H](O)[C@H](O)[C@H]3O)c(O)c12 [Mangiferin, mangiferin] | improved the glucose consumption | – | – | 10.2% | – | – | 2.3% | – | – | – |
